The test system of data set [1] is Calu-3 bearing nude mice. Briefly: Toxicity study. Type of data set: in vivo, BALB/c nude mice. The procedure, abridged: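 Same Calu-3 xenograft nude mice and intravenous dosing every four days, with a PBS control group. Body weight was recorded every four days during the efficacy study. At termination (38 days), heart, liver, spleen, kidney and lung tumor were formalin-fixed and paraffin-embedded. Sections of 5 μm were H&E-stained and examined microscopically by a toxicologist.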

The test system of data set [2] is MCF-7 3D tumor spheroids. Kind of data set: Antiproliferative activity in multicellular 3D tumor spheroid. Particulars: read-out: 3D tumor spheroid IC50 (72 Hours) MCF-7, hanging drop spheroids, CellTiter-Glo 3D, mean ± SD, n=3. Type of data set: cell-based, human. A digest of the protocol:
(§1)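 Hanging-drop spheroids seeded at 500 cells/μL in 40 μL of medium and formed over 24 h at 37 °C, 5% CO2, humidified. Spheroids moved to round-bottom 96-well plates in serum-free medium and treated with test compound at 0.01–100 μM for 72 h at 37 °C. Viability read by CellTiter-Glo 3D luminescence, and IC50 derived from the dose-response.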

Data set [3] has as its system BT474 3D tumor spheroids. The data set is described as above. Type of data set: cell-based, human. Particulars: read-out: 3D tumor spheroid IC50 (72 Hours) BT474, hanging drop spheroids, CellTiter-Glo 3D, mean ± SD, n=3. The procedure, abridged: as §1
Data set [4] relates to MCF-7 spheroids. Kind of data set: In vitro tumor growth inhibition in 3D tumor spheroids. It counts as cell-based, human. Particulars: 3 μM, 5 days. A digest of the protocol:
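MCF-7 cells (40 μL at 125 cells/μL) grown as hanging-drop spheroids at 37 °C, 5% CO2, humidified, until about 100–200 μm, then moved to round-bottom 96-well plates (day zero). Treated with test compound at 3 μM, with untreated controls. Imaged for five consecutive days under a 4× objective, and volume calculated as 0.5 × length × width².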

In data set [5] the test system is Calu-3 bearing nude mice. Kind of data set: In vivo antitumor activity. Further details: species or system BALB/c nude mice. Particulars: intravenous, Dox-equivalent dose 6 mg kg−1 every four days, mean ± SD, n=5. The procedure, abridged:
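Male and female BALB/c nude mice (22–35 g) received 1×10⁷ Calu-3 cells in 100 μL culture medium subcutaneously in the right back. At 30–50 mm³ tumors, mice were randomized (n = 5/group). Dosing was intravenous every four days, with PBS as control. Tumor volume was measured every four days. Mice were killed at 38 days and tumors weighed.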

Data set [6] deals with Calu-3 3D tumor spheroids. Briefly: Antiproliferative activity in multicellular 3D tumor spheroid. Type of data set: cell-based, human. Particulars: read-out: 3D tumor spheroid IC50 (72 Hours) Calu-3, hanging drop spheroids, CellTiter-Glo 3D, mean ± SD, n=3. The procedure, abridged: as §1
The subject of data set [7] is BT474. Kind of data set: Antiproliferative activity, CellTiter-Glo assay. Particulars: read-out: IC50 (72 Hours) BT474, 72 h incubation, triplicate. It counts as cell-based, human. The procedure, abridged:
(§2)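 Cells were plated in 96-well plates and held 24 h at 37 °C in 5% CO2. Media with 10% FBS, 1% penicillin-streptomycin and 1% insulin were RPMI-1640 for BT474, EMEM for Calu-3 and Fibroblast Basal Medium for HLFs. Test compound or liposome was added at 0.001–100 μM for 72 h. Cells were PBS-washed before CellTiter-Glo luminescence. Triplicate runs; IC50 from dose-response plot.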

Data set [8] relates to Calu-3. Kind of data set: Apoptosis study. Type of data set: cell-based, human. Particulars: Calu-3, 3 μM, 12 h, annexin V-FITC/PI, n=3. The procedure, abridged: (§3)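 Cells were seeded at 2×10⁵ cells/mL in flasks and cultured 24 h. At 70% confluence they were exposed to 3 μM test compound in serum-free medium for 12 h. Cells were then trypsinized, washed in ice-cold PBS and resuspended in binding buffer at 2.5×10⁶ cells/mL. Staining with annexin V-FITC plus propidium iodide ran 15 min before flow cytometry.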

Data set [9] has as its system BT474. Kind of data set: Apoptosis study. It counts as cell-based, human. Particulars: BT474, 3 μM, 12 h, annexin V-FITC/PI, n=3. A digest of the protocol:
as §3

Data set [10] has as its system non-cancerous lung fibroblast cells (HLFs). Briefly: Antiproliferative activity, CellTiter-Glo assay. Type of data set: cell-based, human. Particulars: read-out: IC50 (72 Hours) HLFs, 72 h incubation, triplicate. A digest of the protocol: as §2
The test system of data set [11] is Calu-3. Briefly: Antiproliferative activity, CellTiter-Glo assay. Type of data set: cell-based, human. Particulars: read-out: IC50 (72 Hours) Calu-3, 72 h incubation, triplicate. A digest of the protocol:
as §2

For the compound `COc1cccc2c1C(=O)c1c(O)c3c(c(O)c1C2=O)C[C@@](O)(C(=O)CO)C[C@@H]3O[C@H]1C[C@H](N)[C@H](O)[C@H](C)O1` [Free Dox, Doxorubicin], in [1] (Dox-equivalent 6 mg kg−1 every four days, 38 days after tumor implantation), the body weight loss result is listed as “significant weight loss”. In addition, the “histopathology of heart tissues” value in [1] (H&E, at 38 days, compared to control group) is listed as “some amount of vascular degeneration”. Besides, the “histopathology of liver and kidneys” value in data set [1] (H&E, at 38 days, compared to control group (PBS)) was “no apparent inflammatory reaction, structural modification, or pathological abnormalities”. For the same compound, the histopathology of spleen result in data set [1] (H&E, at 38 days, compared with control group) was “loss of lymphoid blue matter and deposition of red matter”. Further, the IC50 in [2] stood at 548 ± 125 nM; in data set [3] it was 845 ± 58 nM; in [6], 745 ± 54 nM; in data set [7] it was 399 ± 79 nM; in data set [10] it was 170 ± 82 nM; in data set [11] it was 158 ± 75 nM. Moreover, in data set [4], the “inhibition of spheroid growth” value is “significant inhibition of spheroidal tumor growth”. Besides, the “mean tumor size at 38 days after implantation” value in data set [5] is reported as 68.26 ± 25.89 mm^3. Further, the “mean tumor weight at 38 days after implantation” value in data set [5] stood at 162.8 ± 21.98 mg. Besides, the “total percentage of apoptosis” value in data set [8] stood at 16.83%; in data set [9], 35.49%.
